Assay results published in paper PMC8082945 (Journal of medicinal chemistry, 2020).
Several values for one entry are separate records, joined by “and”; a condition that tells them apart may be missing. Equal entries are not always repeated.

Key:
[1] = test system: MIA PaCa-2 cells; experiment: Lipid ROS measurement; format: cell-based; conditions: 24 h treatment, BODIPY C11
Method in brief: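 After compound exposure, MIA PaCa-2 cells received 10 μM C11-BODIPY for 30 min at 37 °C. They were washed twice with DPBS and read in HBSS on a plate reader at Ex/Em 581/591 nm (reduced dye) and 488/510 nm (oxidized dye). The Texas Red/FITC emission ratio was calculated; significance by unpaired Student's t-test.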

[2] = test system: mouse colon cancer cell line CT-26; experiment: CT-26 subcutaneous tumor study in Balb/c mice; format: in vivo; conditions: n=5, preliminary study
[3] = Tissue distribution analysis in mice; format: in vivo; conditions: mouse, colon, intravenous, 10 mg/kg
Method in brief: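 Tissue homogenised with bead beating in dissociation solvent at five-fold tissue weight. 30 μL homogenate mixed with 30 μL acetonitrile and 140 μL internal standard, vortexed, and centrifuged at 3500 g for 10 min. Supernatant analysed by LC-MS against calibration curves made in spiked blank homogenate.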

[4] = test system: LRPPRC and PNPT1; experiment: Immunoblot of LRPPRC and PNPT1 expression; format: cell-based; conditions: MIA PaCa-2 cells, 3 × IC50, 4 h
Method in brief: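 Cells seeded at 3.5 × 10^5 per 6-well were treated for 1 h or 4 h (H2O2 comparator 150 μM). Lysis was in RIPA with protease/phosphatase inhibitors, then sonication and BCA. 25 μg protein was run on 10% SDS-PAGE and transferred to PVDF. Blocking: 5% milk. Primary antibodies 1:500–1:1000 overnight at 4 °C, Dylight 800 secondary 1:6000 for 1 h. Infrared imaging; band densities normalized to loading controls.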

[5] = target: T1, GPX4 (Homo sapiens, UniProt P36969); experiment: Cellular thermal shift assay; format: cell-based; conditions: pancreatic cancer cells, 100 μM, 1 h
T1 sequence (P36969 1-197): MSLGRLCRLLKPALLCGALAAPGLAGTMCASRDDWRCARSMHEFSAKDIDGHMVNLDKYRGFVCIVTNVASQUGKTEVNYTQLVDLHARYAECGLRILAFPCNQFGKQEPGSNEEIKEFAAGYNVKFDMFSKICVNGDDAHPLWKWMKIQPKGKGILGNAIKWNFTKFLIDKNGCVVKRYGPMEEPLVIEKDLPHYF
Method in brief: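 MIA PaCa-2 or PANC-1 cells seeded at 3 × 10^6 per 10 cm dish, attached overnight, then exposed to 100 μM test compound or DMSO for 1 h. After heating, supernatants were resolved on 10% SDS gels and immunoblotted for GPX4. Bands were quantified to derive a GPX4 melting temperature.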

[6] = test system: MIA PaCa-2 cells; experiment: Cellular ROS measurement; format: cell-based; conditions: for Cellular ROS: MIA PaCa-2 cells, 0-4 h, 30 min
Method in brief: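 MIA PaCa-2 cells (RPMI 1640, 10% FBS, 37 °C, 5% CO2) seeded at 1.8 × 10^4 cells/well and attached overnight. Cells loaded with 10 μM CM-H2DCFDA in HBSS for 40 min at 37 °C, then washed twice with DPBS. Test compound added in HBSS at set concentrations. Fluorescence read at Ex 483/Em 530 nm over time. TBHP served as positive control.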

[7] = PK study in CD-1 mice; format: in vivo; conditions: for Concentration at 7 h in mouse plasma, IP: IP 10 mg/kg, 10 mg/kg; for Concentration at 7 h in mouse plasma, IP / Concentration at 7 h in mouse plasma, PO: n=2, individual values; for Survival of mice after IV injection: IV 10 mg/kg; for Concentration at 7 h in mouse plasma, PO: PO 20 mg/kg, 20 mg/kg
Method in brief: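 CD-1 mice dosed IP (10 mg/kg), PO (20 mg/kg) or IV (10 mg/kg). Blood drawn at 0.5, 2, 4 and 7 h using heparinized calibrated pipettes and centrifuged at 15,000 rpm for 10 min. Plasma collected, frozen at −80 °C, and assayed by LC-MS/MS.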

[8] = test system: MIA PaCa-2 pancreatic cancer cells; experiment: MTT cytotoxicity assay in MIA PaCa-2 cells; format: cell-based; conditions: read-out: IC50 MIA PaCa-2, 72 h, mean ± sd, three independent experiments
Method in brief: (§1)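 Cells kept in RPMI 1640 with 10% FBS, under 35 passages, mycoplasma-free. Seeded in 96-well plates and attached overnight. Exposed to test compound or DMSO for 72 h, then 0.3 mg/mL MTT for 3 h at 37 °C. Medium removed, formazan dissolved in DMSO with 15 min shaking, absorbance read at 570 nm. IC50 obtained by curve fitting; mean ± SD from at least three independent experiments.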

[9] = test system: PANC-1 pancreatic cancer cells; experiment: MTT cytotoxicity assay in PANC-1 cells; format: cell-based; conditions: read-out: IC50 PANC-1, 72 h, mean ± sd, three independent experiments
Method in brief: as §1

[10] = test system: BxPC-3 pancreatic cancer cells; experiment: MTT cytotoxicity assay in BxPC-3 cells; format: cell-based; conditions: read-out: IC50 BxPC-3, 72 h, mean ± sd, three independent experiments
Method in brief: as §1

[11] = test system: STAT3; experiment: Immunoblot of STAT3 phosphorylation and pH2AX; format: cell-based; conditions: MIA PaCa-2 and PANC-1 cells, 4 h
Method in brief: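 Cells seeded at 3.5 × 10^5/well (6-well) and treated 4 h at indicated concentrations. Lysed in RIPA with protease and phosphatase inhibitors, sonicated and centrifuged. 25 μg protein run on 10% SDS-PAGE and transferred to PVDF. Blocked in 5% milk; primary antibodies (STAT3, pSTAT3, pH2AX, GAPDH; 1:500–1:1000) overnight at 4 °C; infrared secondary 1:6000, 1 h RT. Signals normalised to loading control.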

[12] = test system: GSH/GSSG ratio; experiment: GSH/GSSG-Glo assay; format: cell-based; conditions: MIA PaCa-2 cells, 2 h and 4 h treatment
Method in brief: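 Luminescent GSH/GSSG-Glo kit. 15,000–20,000 cells/well attached overnight, then were treated. Medium was removed and cells were lysed in Total or Oxidized Glutathione Reagent (5 min shaking). Luciferin Generation Reagent was added for 30 min at room temperature, then Detection Reagent; luminescence was read after 15 min equilibration. Ratio from net RLU = (total glutathione − GSSG)/(GSSG/2).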

[13] = test system: pancreatic cancer cells; experiment: Colony formation assay, drug combinations; format: cell-based
Method in brief: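 Cells seeded in 96-well plates: 300/well for MIA PaCa-2, 600/well for PANC-1 and BxPC-3; attached overnight. Partner drug added 1 h before test compound, with continuous exposure. Incubation ran 7–9 days, until control wells were 80–90% confluent. Stained with 0.05% crystal violet for 30 min, washed, dried and imaged. Synergy scored with HSA and Bliss models.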

For `CC1=C(Nc2ccc(N3CCN(C)CC3)cc2)C(=O)c2cncnc2C1=O` [QD394-Me, 7-Methyl-6-((4-(4-methylpiperazin-1-yl)phenyl)amino)quinazoline-5,8-dione], the “Lipid ROS (lipid peroxidation)” value [1] was “increased lipid ROS significantly in a dose-dependent manner”, the “Tumor shrinkage, QD394-Me IV group” value ([2]; CT-26, IV 10 mg/kg) was “Three out of five mice displayed tumor shrinkage” and the concentration at 1 h [3] was ~300 ng/g. The “Protein expression of LRPPRC and PNPT1” value [4] was “significantly decreased protein expression of LRPPRC and PNPT1”, the “Effect on GPX4 protein stability (CETSA)” value [5] was “destabilized GPX4 protein” and the “Cellular ROS” value [6] was “significantly increased cellular ROS”. For the same compound, the “Concentration at 7 h in mouse plasma, IP” value [7] was 6.7 ng/mL and 1.1 ng/mL, the “Survival of mice after IV injection” value ([7]; n=3) was “all three mice that received IV injections of QD394-Me survived” and the “Concentration at 7 h in mouse plasma, PO” value [7] was 4.2 ng/mL.

With `CC(=O)c1cc2c(o1)C(=O)c1ccccc1C2=O` [Napabucasin, reference compound] the “Protein expression of LRPPRC and PNPT1” value [4] was “decreased the protein expression of these two genes”.

With “6-(9H-Fluoren-4-ylamino)quinazoline-5,8-dione [QD390]” the IC50 [8] was 3.1 ± 1.5 µM, the IC50 [9] was 4.7 ± 1.5 µM and the IC50 [10] was 4.5 ± 0.6 µM.

For `CN1CCN(c2ccc(NC3=CC(=O)c4ncncc4C3=O)cc2)CC1` [QD394, 6-(4-(4-Methylpiperazin-1-yl)phenylamino)quinazoline-5,8-dione], the “Lipid ROS (lipid peroxidation)” value [1] was “significantly increased lipid ROS in a dose-dependent manner”, the “Phosphorylation of H2AX (DNA damage biomarker)” value [11] was “increased the phosphorylation of H2AX” and the “Phosphorylation of STAT3” value [11] was “inhibited the phosphorylation of STAT3”. For the same compound, the “Tumor shrinkage, QD394 IP group” value ([2]; CT-26, IP 20 mg/kg) was “Three out of five mice displayed tumor shrinkage”, the GSH/GSSG ratio [12] was “significantly decreased the GSH/GSSG ratio” and the “Protein expression of LRPPRC and PNPT1” value [4] was “significantly decreased their expression at 4 h”. For the same compound, the “Effect on GPX4 protein stability (CETSA)” value [5] was “destabilized GPX4 protein”, the “Cellular ROS” value [6] was “time-dependent cellular ROS accumulation” and the “Intracellular ROS level among analogs” value ([6]; after 1 h compound treatment) was “highest level of intracellular ROS”. The Combination with napabucasin ([13]; MIA PaCa-2 and PANC-1 cells) was “synergism”, the “Combination with As2O3” value ([13]; pancreatic cancer cells) was “sensitizes cells to As2O3” and the Combination with olaparib ([13]; pancreatic cancer cells) was “synergistic effects”. The “Concentration at 7 h in mouse plasma, IP” value [7] was 5.0 ng/mL, the “Survival of mice after IV injection” value ([7]; n=3, 10 mg/kg) was “two out of three mice administered with QD394 via IV injection died and 2 out of 3 mice died” and the “Concentration at 7 h in mouse plasma, PO” value [7] was 23.3 ng/mL and 25.8 ng/mL.
